Source: the RNAGym collection of RNA variant scans (doi:10.1126/science.aae0568)
Variants at the floor of the assay were thinned out.

B1: tRNA (parent)
chain: GUUCCGUUGGCGUAAUGGUAACGCGUCUCCCUCCUAAGGAGAAGACUGCGGGUUCGAGUCCCGUACGGAACG

Variants of: B1
Assay: yeast fitness relative to wild type (ratio to wild type); higher = fitter; tRNA-Arg(CCU), competitive growth, 37 C, YPD
In short: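 Variants of the tRNA-Arg(CCU) gene were chemically synthesised with a 3% per-site mutation rate across 69 sites and placed at the native genomic locus in Saccharomyces cerevisiae. Six parallel replicates of the pooled strains were competed in YPD at 37°C for 24 hours, and gene amplicons from the start and end populations were read by 100-nucleotide paired-end sequencing. Darwinian fitness relative to wild type was derived from changes in genotype frequencies. Genotypes required ≥ 100 starting reads, and estimates < 0.5 were set to 0.5.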

Variant | yeast fitness
G39C C46U G56A | 0.694
G39C C49A G51A | ≤ 0.5
G39C C49G A65U | ≤ 0.5
G39C C49G C66U | ≤ 0.5
G39C C49U A65U | ≤ 0.5
G39C C55G C66U | ≤ 0.5
G39C C55G U59A G63A | ≤ 0.5
G39C C55U | 0.572
G39C C60G G67C | ≤ 0.5
G39C C66U A69U | 0.551
G39C G44A C62G | 0.589
G39C G44C G52C | 0.623
G39C G48C | 0.688
G39C G48C C62G | ≤ 0.5
G39C G50C C61G | ≤ 0.5
G39C G51C C55G | ≤ 0.5
G39C G52A G68A | ≤ 0.5
G39C G56C A57G | ≤ 0.5
G39C G58C | 0.83
G39C G68U | 0.762
G39C U47A A57C | ≤ 0.5
G39C U47A G58A G63A | ≤ 0.5
G39C U54G | 0.547
G39C U59A | 0.779

Variant | yeast fitness
G39C U59C U64C A70C | ≤ 0.5
G39U | 1
G39U A40C C66A A69U | 0.642
G39U A45G G50C U54A G67A | 0.673
G39U A45G G51A | 0.527
G39U A70C | 0.811
G39U G52A G67U | ≤ 0.5
G39U U53A C55U | 0.684
A40C A42C | 0.619
A40C A42C C49G | ≤ 0.5
A40C A42C G68C | 0.569
A40C A42U | 0.782
A40C A42U C49G | 0.624
A40C A42U U53C C61G | ≤ 0.5
A40C A43C | 1.04
A40C A43G C60U C61U | ≤ 0.5
A40C A43G C61G C66U | 0.683
A40C A45C | 0.616
A40C A45C A65G G68U | ≤ 0.5
A40C A45G G63A | 0.518
A40C A57C | 0.637
A40C A57C C61A | ≤ 0.5
A40C A57G G67A | 0.554
A40C A57U | 0.789

Variant | yeast fitness
A40C A57U G58A | 0.644
A40C A69G | 0.985
A40C C46G | 0.975
A40C C46U C55G A70U | 0.503
A40C C49A | 0.668
A40C C49G A65G | 0.584
A40C C55G A69U | ≤ 0.5
A40C C60A | 0.654
A40C C61A | 0.716
A40C C61U | 0.799
A40C C62A | 0.651
A40C C62G | 0.66
A40C C66U | 0.895
A40C G41A U47A G67C | 0.637
A40C G41C G68C | 0.542
A40C G44A | 0.913
A40C G48A C60G | 0.683
A40C G51A | 0.84
A40C G52C C66U G67A | ≤ 0.5
A40C G56A | 0.883
A40C G56A A70G | 0.556
A40C G56C | 0.609
A40C G68A | 0.933
A40C U53C U59A C66U | ≤ 0.5

Variant | yeast fitness
A40C U59A | 0.801
A40C U59G C60G | ≤ 0.5
A40G A42G | 0.986
A40G A42G A43G U59C | ≤ 0.5
A40G A42G U59C | 0.618
A40G A42U G67C | ≤ 0.5
A40G A43C | 1.04
A40G A43G | 0.787
A40G A43G G67C | 0.725
A40G A43U | 0.995
A40G A43U C46G C49G C62U | 0.532
A40G A43U C49U C66U | ≤ 0.5
A40G A45C | 0.846
A40G A57U | 0.624
A40G A57U A65G | 0.531
A40G A65C | 0.858
A40G A65G | 0.984
A40G A65U | 0.813
A40G A69U | 1.06
A40G C46A | 1.04
A40G C46A C61U G67A | ≤ 0.5
A40G C46G U53G U64G | ≤ 0.5
A40G C46U C60G C66G | ≤ 0.5
A40G C46U U53G | ≤ 0.5

Variant | yeast fitness
A40G C46U U64C | 0.607
A40G C49G | 0.655
A40G C49G U59G G67C | 0.706
A40G C49U U59A | 0.572
A40G C55A C61U | ≤ 0.5
A40G C55U | 0.663
A40G C55U G56A U64G A69U | ≤ 0.5
A40G C60U | 0.674
A40G C61G | 0.628
A40G C61U | 0.741
A40G C61U A70U | 0.612
A40G C61U G68A | ≤ 0.5
A40G C62A | 0.641
A40G C62U | 0.715
A40G C62U A65U | ≤ 0.5
A40G C62U C66A A70C | 0.563
A40G C62U C66G A69C | ≤ 0.5
A40G C66U | 0.792
A40G G41A A42C A43G G44A A70U | ≤ 0.5
A40G G41A C55U | ≤ 0.5
A40G G44A U47C | 0.571
A40G G44C A57G C60A | ≤ 0.5
A40G G48A | 1.01
A40G G48A A65C G67C | ≤ 0.5

Variant | yeast fitness
A40G G48A G63A | 0.774
A40G G48C | 0.866
A40G G50A | 0.944
A40G G51A C55U | 0.556
A40G G52A G56U | ≤ 0.5
A40G G56A | 0.998
A40G G58A A69U | 1.04
A40G G58C C61G A65C | ≤ 0.5
A40G G67A A69C | 0.513
A40G G68A | 0.953
A40G G68C | 0.709
A40G U53A | 0.654
A40G U53A G63A | ≤ 0.5
A40G U64A | 0.737
A40U A42C C66A | ≤ 0.5
A40U A42G | 0.983
A40U A42G C55A | ≤ 0.5
A40U A42G G63A | 0.511
A40U A43C G52A | 0.667
A40U A43C U59C | 0.752
A40U A43G A65U | 0.675
A40U A43U C60U C62U C66U | ≤ 0.5
A40U A45C | 0.871
A40U A45G C60A | ≤ 0.5

Variant | yeast fitness
A40U A45U G67C | 0.582
A40U A57G U59C U64G | ≤ 0.5
A40U A65C A69U | 0.699
A40U A65G A70U | 0.591
A40U A70C | 0.941
A40U A70G | 0.934
A40U A70U | 0.99
A40U C49G A70U | 0.535
A40U C49U C61U A70G | ≤ 0.5
A40U C49U C62A C66A | ≤ 0.5
A40U C49U C62U A69G | 0.904
A40U C55A | 0.584
A40U C55A G68U | ≤ 0.5
A40U C60U | 0.832
A40U C61U | 0.783
A40U C62U | 0.87
A40U C66G | 0.71
A40U C66U | 0.904
A40U G44C | 0.954
A40U G44C U64C | 0.944
A40U G48A U64G | 0.631
A40U G50A | 0.801
A40U G50C | 0.726
